Tests used:
Format in all cases: functional, cell-based
[1] = Cytotoxicity against human MiaPaCa cells assessed as inhibition of cell viability after 6 days by MTT assay; details: MIA PaCa-2, 144 h
Method in brief: (§1)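 Temsirolimus, sunitinib, gemcitabine and 5-fluorouracil served as positive controls.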

PANC-1 = assay: Cytotoxicity against human PANC1 cells assessed as inhibition of cell viability after 6 days by MTT assay; details: PANC-1, 144 h; method in brief: as §1
ACHN = assay: Cytotoxicity against human ACHN cells assessed as inhibition of cell viability after 6 days by MTT assay; details: 144 h; method in brief: as §1
A498 = assay: Cytotoxicity against human A498 cells assessed as inhibition of cell viability after 6 days by MTT assay; details: A498, 144 h; method in brief: as §1

Structure (SMILES) | IC50 [1] | IC50 (PANC-1) | IC50 (ACHN) | IC50 (A498)
Nc1ccn([C@@H]2O[C@H](CO)[C@@H](O)C2(F)F)c(=O)n1 [GEMCITABINE] | 3 µM | – | – | –
CC(C)=CCC/C(C)=C/[C@@H]1CC(C)=C[C@]2(C=C(C=O)[C@H]3C[C@@H](O)C(C)=C[C@H]3O2)O1 [PHORBAKETAL H] | > 50 µM | > 50 µM | > 50 µM | 9.8 µM
CCN(CC)CCNC(=O)c1c(C)[nH]c(/C=C2\C(=O)Nc3ccc(F)cc32)c1C [SUNITINIB] | – | – | 2.5 µM | –
CC1=C[C@]2(C=C(CO)[C@H]3CC(=O)C(C)=C[C@H]3O2)O[C@H](/C=C(\C)CCC(=O)C(C)C)C1 [PHORBAKETAL E] | 16.7 µM | 25.3 µM | 18 µM | 12.5 µM
CC(=O)O[C@H]1C[C@@H]2C(CO)=C[C@]3(C=C(C)C[C@@H](/C=C(\C)C/C=C/C(C)(C)OO)O3)O[C@@H]2C=C1C [PHORBAKETAL G] | > 50 µM | > 50 µM | > 50 µM | > 50 µM
CC(=O)O[C@@H]1C[C@@H]2C(CO)=C[C@]3(C=C(C)C[C@@H](/C=C(\C)C/C=C/C(C)(C)OO)O3)O[C@@H]2C=C1C [PHORBAKETAL F] | > 50 µM | > 50 µM | > 50 µM | > 50 µM
CC(C)=CCC/C(C)=C/[C@@H]1CC(C)=C[C@]2(C=C(C=O)[C@H]3CC(=O)C(C)=C[C@H]3O2)O1 [PHORBAKETAL I] | 22 µM | 12.8 µM | 22.3 µM | 9 µM
CC(=O)O[C@@H]1C[C@@H]2C(C=O)=C[C@]3(C=C(C)C[C@@H](/C=C(\C)CCC=C(C)C)O3)O[C@@H]2C=C1C [PHORBAKETAL J] | > 50 µM | > 50 µM | > 50 µM | > 50 µM
CC(=O)O[C@H]1C[C@@H]2C(C=O)=C[C@]3(C=C(C)C[C@@H](/C=C(\C)CCC=C(C)C)O3)O[C@@H]2C=C1C [PHORBAKETAL K] | > 50 µM | > 50 µM | > 50 µM | > 50 µM
CO[C@H]1C[C@@H]2CC[C@@H](C)[C@@](O)(O2)C(=O)C(=O)N2CCCC[C@H]2C(=O)O[C@H]([C@H](C)C[C@@H]2CC[C@@H](OC(=O)C(C)(CO)CO)[C@H](OC)C2)CC(=O)[C@H](C)/C=C(\C)[C@@H](O)[C@@H](OC)C(=O)[C@H](C)C[C@H](C)/C=C/C=C/C=C/1C [TEMSIROLIMUS] | – | – | – | 0.5 µM
O=c1[nH]cc(F)c(=O)[nH]1 [FLUOROURACIL] | – | 50 µM | – | –
C=C(C[C@H](O)/C=C(\C)CC/C=C(\C)CCC=C(C)C)[C@H]1CC(=O)C(C)=C[C@H]1O [PHORBIN A] | 5.2 µM | 7.8 µM | 10 µM | 4.9 µM

Source: ChEMBL document CHEMBL2331092, “Bioactive sesterterpenoids from a Korean sponge Monanchora sp” (J Nat Prod, 2013)
